Reference: article PMC3777270 (Biomaterials, 2010)

Tested on: S. aureus strain MZ100
Test: In vitro S. aureus biofilm formation on coated Ti slides
Assay type: cell-based, Staphylococcus aureus
Settings: 5 h exposure to S. aureus, 0.1% crystal violet; for macroscopic appearance of crystal violet stained wells: digital photographs; for cell attachment in phase-contrast micrographs: 630×
In short: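 Wells were formed on 20 nm Ti-coated glass slides with adhesive silicone isolators. PEGylated mono-, di- or tetravalent Ti-binding peptide coatings (500 μL) were applied in triplicate, held 2 h at RT and washed twice with PBS; uncoated Ti was included. Overnight TSB culture was diluted to ~5 × 10^7 CFU/mL in TSB + 0.2% glucose, then 5 h at 37 °C in a humidified chamber.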

Substance	macroscopic appearance of crystal violet stained wells	cell attachment in phase-contrast micrographs
(SKHKGGKHKGGKHKG)2K)2KSSGK(Biotin) –GGC–PEG [TBP4–PEG]	remained largely clear with small, disperse patches of staining	significantly fewer adhered bacteria
(SKHKGGKHKGGKHKG)2KSSGK(Biotin) –GGC–PEG [TBP2–PEG]	thick, dense biofilm	slight decrease in cell density
SKHKGGKHKGGKHKGSSGK(Biotin) –GGC–PEG [TBP1–PEG]	thick, dense biofilm	substantial cell attachment
